Results reported in ChEMBL document CHEMBL2069193 (Bioorg Med Chem Lett, 2012).
Values belong to the compound of their own block, whether it stands above or below them.

Tests used:
CHO = test: Cytotoxicity against CHO cells; assay type: cell-based; conditions: Cricetulus griseus
LAD2 [1] = test: Inhibition of human LAD2 cells degranulation preincubated for 30 mins before streptavidin stimulation measured after 30 mins by measuring beta-hexosaminidase activity; assay type: functional, cell-based
In short: (§1)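 LAD2 mast cells sensitized overnight at 37 °C, 5% CO2 with 100 ng/ml biotin-IgE in StemPro-34 growth medium with 2 mM glutamine and 100 ng/ml SCF. They were washed into release buffer, plated at 10,000 cells/well, given drug for 30 min, then 125 ng/ml streptavidin for 30 min. Supernatant and freeze-thaw lysate were incubated 90 min at 37 °C with 1 mM p-nitrophenyl-N-acetyl-D-glucosamide, citrate pH 4.5.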

LAD2 [2] = test: Inhibition of human LAD2 cells degranulation at 1 uM preincubated for 30 mins before streptavidin stimulation measured after 30 mins by measuring beta-hexosaminidase activity; assay type: functional; in short: as §1
[3] = biological target: Glycogen synthase kinase-3 alpha (Homo sapiens) (UniProt P49840); test: Inhibition of human GSK3alpha at 1 uM
[4] = biological target: Protein kinase C epsilon type (Homo sapiens) (UniProt Q02156); test: Inhibition of human PKCepsilon at 1 uM
[5] = biological target: Receptor-type tyrosine-protein kinase FLT3 (Homo sapiens) (UniProt P36888); test: Inhibition of human Flt3 at 1 uM
[6] = biological target: Cyclin-dependent kinase 1/cyclin B1 (Homo sapiens) (UniProt P06493+P14635); test: Inhibition of human CDK1/cyclinB at 1 uM; assay type: protein-complex assay
[7] = biological target: Serine/threonine-protein kinase Chk1 (Homo sapiens) (UniProt O14757); test: Inhibition of human CHK1 at 1 uM
Sequence of Serine/threonine-protein kinase Chk1 (Homo sapiens) (O14757 whole entry): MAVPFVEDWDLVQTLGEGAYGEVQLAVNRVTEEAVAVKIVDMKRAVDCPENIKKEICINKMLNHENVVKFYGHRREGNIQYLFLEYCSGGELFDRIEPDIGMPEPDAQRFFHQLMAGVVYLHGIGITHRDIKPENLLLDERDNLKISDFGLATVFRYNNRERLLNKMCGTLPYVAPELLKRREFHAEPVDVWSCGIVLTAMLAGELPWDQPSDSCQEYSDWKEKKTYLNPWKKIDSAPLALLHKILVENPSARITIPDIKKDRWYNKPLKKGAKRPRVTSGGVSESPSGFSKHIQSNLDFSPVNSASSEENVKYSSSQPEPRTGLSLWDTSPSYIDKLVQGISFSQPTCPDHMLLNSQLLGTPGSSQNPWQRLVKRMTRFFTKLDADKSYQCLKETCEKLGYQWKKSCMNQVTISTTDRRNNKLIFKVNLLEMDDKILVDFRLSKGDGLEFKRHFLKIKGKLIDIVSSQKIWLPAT

[8] = biological target: Hepatocyte growth factor receptor (Homo sapiens) (UniProt P08581); test: Inhibition of human Met at 1 uM
[9] = biological target: Dual specificity mitogen-activated protein kinase kinase 6 (Homo sapiens) (UniProt P52564); test: Inhibition of human MKK6 at 1 uM
[10] = biological target: Fibroblast growth factor receptor 3 (Homo sapiens) (UniProt P22607); test: Inhibition of human FGFR3 at 1 uM
[11] = biological target: MAP kinase-activated protein kinase 5 (Homo sapiens) (UniProt Q8IW41); test: Inhibition of human PRAK at 1 uM
[12] = biological target: High affinity nerve growth factor receptor (Homo sapiens) (UniProt P04629); test: Inhibition of human TrkA at 1 uM
[13] = biological target: Focal adhesion kinase 1 (Homo sapiens) (UniProt Q05397); test: Inhibition of human FAK at 1 uM
Sequence of Focal adhesion kinase 1 (Homo sapiens) (Q05397 2-1052 limits assumed): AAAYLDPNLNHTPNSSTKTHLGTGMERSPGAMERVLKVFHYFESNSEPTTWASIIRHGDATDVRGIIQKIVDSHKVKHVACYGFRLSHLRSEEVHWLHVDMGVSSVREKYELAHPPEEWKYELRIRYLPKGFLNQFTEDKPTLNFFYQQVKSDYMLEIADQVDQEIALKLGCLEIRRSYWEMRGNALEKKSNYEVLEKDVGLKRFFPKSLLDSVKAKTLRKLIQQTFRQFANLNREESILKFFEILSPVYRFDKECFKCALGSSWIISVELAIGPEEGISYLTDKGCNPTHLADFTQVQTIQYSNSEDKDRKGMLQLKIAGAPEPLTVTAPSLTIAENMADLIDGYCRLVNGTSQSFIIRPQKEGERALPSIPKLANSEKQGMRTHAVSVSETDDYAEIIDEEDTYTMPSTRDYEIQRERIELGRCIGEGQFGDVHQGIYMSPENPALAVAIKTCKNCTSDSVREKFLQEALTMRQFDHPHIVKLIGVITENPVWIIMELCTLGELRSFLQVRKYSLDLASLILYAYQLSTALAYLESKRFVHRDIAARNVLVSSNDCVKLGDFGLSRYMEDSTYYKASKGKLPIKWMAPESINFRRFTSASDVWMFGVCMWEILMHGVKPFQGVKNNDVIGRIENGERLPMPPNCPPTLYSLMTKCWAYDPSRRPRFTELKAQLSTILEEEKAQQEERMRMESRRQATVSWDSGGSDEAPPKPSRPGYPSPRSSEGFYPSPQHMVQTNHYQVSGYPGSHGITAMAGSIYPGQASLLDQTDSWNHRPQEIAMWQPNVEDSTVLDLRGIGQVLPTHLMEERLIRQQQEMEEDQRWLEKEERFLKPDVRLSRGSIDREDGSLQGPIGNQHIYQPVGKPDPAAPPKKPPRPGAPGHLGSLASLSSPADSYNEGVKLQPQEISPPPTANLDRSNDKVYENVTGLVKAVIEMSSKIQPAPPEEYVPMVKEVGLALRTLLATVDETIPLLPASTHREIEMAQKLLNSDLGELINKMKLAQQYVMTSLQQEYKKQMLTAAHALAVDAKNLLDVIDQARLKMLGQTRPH

[14] = biological target: Tyrosine-protein kinase receptor UFO (Homo sapiens) (UniProt P30530); test: Inhibition of human Axl at 1 uM
[15] = biological target: Mitogen-activated protein kinase kinase kinase 7 (Homo sapiens) (UniProt O43318); test: Inhibition of human TAK1 at 1 uM
[16] = biological target: Aurora kinase A (Homo sapiens) (UniProt O14965); test: Inhibition of human Aurora-A at 1 uM
[17] = biological target: Tyrosine-protein kinase Yes (Homo sapiens) (UniProt P07947); test: Inhibition of human Yes at 1 uM
[18] = biological target: Serine/threonine-protein kinase pim-1 (Homo sapiens) (UniProt P11309); test: Inhibition of human Pim-1 at 1 uM
[19] = biological target: Tyrosine-protein kinase Fgr (Homo sapiens) (UniProt P09769); test: Inhibition of human Fgr at 1 uM
[20] = biological target: Glycogen synthase kinase-3 beta (Homo sapiens) (UniProt P49841); test: Inhibition of human GSK3beta at 1 uM
[21] = biological target: Tyrosine-protein kinase HCK (Homo sapiens) (UniProt P08631); test: Inhibition of human Hck at 1 uM
[22] = biological target: Tyrosine-protein kinase ITK/TSK (Homo sapiens) (UniProt Q08881); test: Inhibition of human Itk at 1 uM
Sequence of Tyrosine-protein kinase ITK/TSK (Homo sapiens) (Q08881 whole entry): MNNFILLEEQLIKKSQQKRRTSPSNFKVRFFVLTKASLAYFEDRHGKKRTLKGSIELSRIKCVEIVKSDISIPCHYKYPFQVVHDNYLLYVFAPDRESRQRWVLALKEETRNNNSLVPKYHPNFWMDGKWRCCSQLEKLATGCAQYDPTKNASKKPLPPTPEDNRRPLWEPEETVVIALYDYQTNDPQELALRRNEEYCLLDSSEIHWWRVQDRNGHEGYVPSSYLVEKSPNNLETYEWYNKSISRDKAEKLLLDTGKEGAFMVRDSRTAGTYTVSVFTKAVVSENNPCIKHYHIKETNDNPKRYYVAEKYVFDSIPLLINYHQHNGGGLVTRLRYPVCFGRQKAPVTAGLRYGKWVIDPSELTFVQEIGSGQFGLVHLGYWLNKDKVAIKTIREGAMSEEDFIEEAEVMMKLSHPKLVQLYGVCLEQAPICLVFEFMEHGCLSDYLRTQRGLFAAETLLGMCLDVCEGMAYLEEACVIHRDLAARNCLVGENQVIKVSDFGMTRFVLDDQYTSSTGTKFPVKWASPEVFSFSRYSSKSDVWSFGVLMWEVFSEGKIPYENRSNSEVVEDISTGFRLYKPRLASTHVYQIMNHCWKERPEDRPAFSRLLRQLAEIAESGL

[23] = biological target: Protein kinase C beta type (Homo sapiens) (UniProt P05771); test: Inhibition of human PKCbeta2 at 1 uM
[24] = biological target: Vascular endothelial growth factor receptor 1 (Homo sapiens) (UniProt P17948); test: Inhibition of human Flt1 at 1 uM
Sequence of Vascular endothelial growth factor receptor 1 (Homo sapiens) (P17948 whole entry): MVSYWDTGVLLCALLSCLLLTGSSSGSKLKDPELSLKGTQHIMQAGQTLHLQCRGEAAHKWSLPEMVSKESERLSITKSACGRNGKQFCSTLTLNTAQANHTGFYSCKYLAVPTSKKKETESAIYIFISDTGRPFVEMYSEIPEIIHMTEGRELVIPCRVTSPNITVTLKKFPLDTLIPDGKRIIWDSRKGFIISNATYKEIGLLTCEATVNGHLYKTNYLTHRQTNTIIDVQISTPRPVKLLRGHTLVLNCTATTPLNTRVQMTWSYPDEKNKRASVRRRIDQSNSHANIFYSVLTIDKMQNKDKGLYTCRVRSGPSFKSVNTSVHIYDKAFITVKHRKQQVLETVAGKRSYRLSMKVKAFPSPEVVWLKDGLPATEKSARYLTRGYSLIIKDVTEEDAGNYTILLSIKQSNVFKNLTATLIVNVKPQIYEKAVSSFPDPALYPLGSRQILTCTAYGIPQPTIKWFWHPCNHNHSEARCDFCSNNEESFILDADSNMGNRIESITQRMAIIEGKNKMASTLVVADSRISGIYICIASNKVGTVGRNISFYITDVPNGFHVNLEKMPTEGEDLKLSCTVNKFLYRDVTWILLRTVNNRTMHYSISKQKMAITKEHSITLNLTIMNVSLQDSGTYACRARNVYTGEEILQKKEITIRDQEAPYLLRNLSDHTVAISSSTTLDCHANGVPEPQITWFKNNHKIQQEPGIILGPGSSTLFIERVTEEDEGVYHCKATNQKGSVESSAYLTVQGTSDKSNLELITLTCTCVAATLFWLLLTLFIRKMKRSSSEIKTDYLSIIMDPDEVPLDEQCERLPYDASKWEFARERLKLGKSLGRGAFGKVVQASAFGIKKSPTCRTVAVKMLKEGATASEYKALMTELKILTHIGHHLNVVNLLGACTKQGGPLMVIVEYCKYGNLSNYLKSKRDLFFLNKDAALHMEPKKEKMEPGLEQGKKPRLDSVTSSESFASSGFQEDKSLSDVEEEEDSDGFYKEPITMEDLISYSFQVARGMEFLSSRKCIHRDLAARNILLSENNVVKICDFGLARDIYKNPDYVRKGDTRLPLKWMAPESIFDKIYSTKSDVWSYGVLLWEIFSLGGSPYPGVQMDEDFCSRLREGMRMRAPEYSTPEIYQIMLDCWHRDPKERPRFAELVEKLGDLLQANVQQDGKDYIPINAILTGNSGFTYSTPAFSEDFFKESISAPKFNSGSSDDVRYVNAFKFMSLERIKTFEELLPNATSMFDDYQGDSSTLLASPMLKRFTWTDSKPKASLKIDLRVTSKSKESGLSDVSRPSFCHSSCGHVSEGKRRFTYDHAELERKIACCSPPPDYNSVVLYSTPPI

[25] = biological target: Proto-oncogene tyrosine-protein kinase Src (Homo sapiens) (UniProt P12931); test: Inhibition of human cSRC at 1 uM
[26] = biological target: Protein kinase C gamma type (Homo sapiens) (UniProt P05129); test: Inhibition of human PKCgamma at 1 uM
[27] = biological target: Ribosomal protein S6 kinase alpha-6 (Homo sapiens) (UniProt Q9UK32); test: Inhibition of human Rsk4 at 1 uM
[28] = biological target: Tyrosine-protein kinase BTK (Homo sapiens) (UniProt Q06187); test: Inhibition of human BTK at 1 uM
[29] = biological target: Protein-tyrosine kinase 2-beta (Homo sapiens) (UniProt Q14289); test: Inhibition of human Pyk2 at 1 uM
[30] = biological target: Tyrosine-protein kinase Lyn (Homo sapiens) (UniProt P07948); test: Inhibition of human Lyn at 1 uM
[31] = biological target: Inhibitor of nuclear factor kappa-B kinase subunit beta (Homo sapiens) (UniProt O14920); test: Inhibition of human IKKbeta at 1 uM
[32] = biological target: Mitogen-activated protein kinase 10 (Homo sapiens) (UniProt P53779); test: Inhibition of human JNK3 at 1 uM
[33] = biological target: ALK tyrosine kinase receptor (Homo sapiens) (UniProt Q9UM73); test: Inhibition of human Alk at 1 uM
[34] = biological target: Tyrosine-protein kinase ZAP-70 (Homo sapiens) (UniProt P43403); test: Inhibition of human ZAP70 at 1 uM
[35] = biological target: Tyrosine-protein kinase Fyn (Homo sapiens) (UniProt P06241); test: Inhibition of human Fyn at 1 uM
[36] = biological target: Macrophage colony-stimulating factor 1 receptor (Homo sapiens) (UniProt P07333); test: Inhibition of human Fms at 1 uM
Sequence of Macrophage colony-stimulating factor 1 receptor (Homo sapiens) (P07333 whole entry): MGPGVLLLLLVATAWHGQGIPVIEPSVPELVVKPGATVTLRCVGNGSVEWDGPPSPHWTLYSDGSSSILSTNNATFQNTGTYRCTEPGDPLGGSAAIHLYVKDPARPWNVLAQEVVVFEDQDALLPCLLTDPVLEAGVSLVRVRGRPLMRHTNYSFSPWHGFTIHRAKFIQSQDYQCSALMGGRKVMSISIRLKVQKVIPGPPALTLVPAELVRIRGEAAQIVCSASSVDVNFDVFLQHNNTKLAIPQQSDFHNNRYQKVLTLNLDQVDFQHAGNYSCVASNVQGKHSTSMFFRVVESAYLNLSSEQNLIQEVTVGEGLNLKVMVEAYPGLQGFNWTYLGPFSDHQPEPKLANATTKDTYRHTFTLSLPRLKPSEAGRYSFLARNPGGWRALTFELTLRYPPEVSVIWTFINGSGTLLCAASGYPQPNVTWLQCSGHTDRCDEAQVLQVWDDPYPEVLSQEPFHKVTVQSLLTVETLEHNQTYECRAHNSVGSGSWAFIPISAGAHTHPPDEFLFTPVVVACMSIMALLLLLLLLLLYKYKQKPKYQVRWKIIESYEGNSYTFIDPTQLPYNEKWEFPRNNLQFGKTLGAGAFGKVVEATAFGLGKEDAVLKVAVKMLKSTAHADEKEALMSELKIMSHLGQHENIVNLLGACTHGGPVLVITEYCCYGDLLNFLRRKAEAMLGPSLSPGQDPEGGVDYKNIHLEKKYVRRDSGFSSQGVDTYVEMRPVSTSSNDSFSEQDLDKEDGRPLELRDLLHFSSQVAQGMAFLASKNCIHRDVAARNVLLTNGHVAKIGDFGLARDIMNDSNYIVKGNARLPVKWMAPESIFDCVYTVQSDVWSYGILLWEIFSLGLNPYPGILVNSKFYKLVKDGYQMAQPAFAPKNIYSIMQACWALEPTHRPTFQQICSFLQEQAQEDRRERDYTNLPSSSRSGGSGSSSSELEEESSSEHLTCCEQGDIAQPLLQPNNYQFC

[37] = biological target: Rho-associated protein kinase 2 (Homo sapiens) (UniProt O75116); test: Inhibition of human ROCK2 at 1 uM
[38] = biological target: Calcium/calmodulin-dependent protein kinase type II subunit delta (Homo sapiens) (UniProt Q13557); test: Inhibition of human CaMK2delta at 1 uM
Sequence of Calcium/calmodulin-dependent protein kinase type II subunit delta (Homo sapiens) (Q13557 whole entry, canonical isoform): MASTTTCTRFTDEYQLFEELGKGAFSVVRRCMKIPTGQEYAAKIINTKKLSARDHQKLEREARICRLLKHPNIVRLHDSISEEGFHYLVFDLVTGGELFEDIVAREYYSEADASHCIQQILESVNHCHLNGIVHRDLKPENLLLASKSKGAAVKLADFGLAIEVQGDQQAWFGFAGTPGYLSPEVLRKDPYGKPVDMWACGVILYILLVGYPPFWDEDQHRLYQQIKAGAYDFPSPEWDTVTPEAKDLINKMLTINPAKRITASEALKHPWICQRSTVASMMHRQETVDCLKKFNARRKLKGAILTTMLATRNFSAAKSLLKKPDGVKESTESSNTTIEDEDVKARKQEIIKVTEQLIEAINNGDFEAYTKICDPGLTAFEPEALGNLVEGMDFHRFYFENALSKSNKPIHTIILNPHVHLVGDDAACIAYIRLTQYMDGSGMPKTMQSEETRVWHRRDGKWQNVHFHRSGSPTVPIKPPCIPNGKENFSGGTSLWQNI

[39] = biological target: Casein kinase I isoform delta (Homo sapiens) (UniProt P48730); test: Inhibition of human CK1delta at 1 uM
[40] = biological target: Proto-oncogene tyrosine-protein kinase receptor Ret (Homo sapiens) (UniProt P07949); test: Inhibition of human Ret at 1 uM
[41] = biological target: Tyrosine-protein kinase Lck (Homo sapiens) (UniProt P06239); test: Inhibition of human Lck at 1 uM
[42] = biological target: 3-phosphoinositide-dependent protein kinase 1 (PDPK1) (Homo sapiens) (UniProt O15530); test: Inhibition of human PDK1 at 1 uM

IC50 (LAD2 [1]): 0.14 µM
SMILES: O=C(O)c1ccc(C(=O)Nc2cc(Nc3cnccn3)nc(-c3ccnc(N4CCNCC4)c3)c2)cc1
IC50 (CHO): > 20 µM

IC50 (LAD2 [1]): 0.204 µM
SMILES: O=C(Nc1cc(Nc2cnccn2)nc(-c2ccnc(N3CCNCC3)c2)c1)c1ccc(C(=O)O)nc1
IC50 (CHO): > 20 µM

IC50 (LAD2 [1]): 0.169 µM
SMILES: Cc1cc(C(=O)Nc2cc(Nc3cnccn3)nc(-c3ccnc(N4CCNCC4)c3)c2)n(C)n1
IC50 (CHO): > 20 µM

IC50 (LAD2 [1]): 0.585 µM
SMILES: Oc1ccc(CNc2cc(Nc3cnccn3)nc(-c3ccnc(N4CCNCC4)c3)c2)cc1
IC50 (CHO): > 20 µM

IC50 (LAD2 [1]): 0.352 µM
SMILES: O=C(Cc1cccnc1)Nc1cc(Nc2cnccn2)nc(-c2ccnc(N3CCNCC3)c2)c1
IC50 (CHO): > 20 µM

IC50 (LAD2 [1]): 0.362 µM
SMILES: O=C(Nc1cc(Nc2cnccn2)nc(-c2ccnc(N3CCNCC3)c2)c1)c1ccccc1
IC50 (CHO): > 20 µM

IC50 (LAD2 [1]): 1 µM
SMILES: CC(=O)N1CCC(C(=O)Nc2cc(Nc3cnccn3)nc(-c3ccnc(N4CCNCC4)c3)c2)CC1
IC50 (CHO): > 20 µM

IC50 (LAD2 [1]): 0.331 µM
SMILES: O=C(Nc1cc(Nc2cnccn2)nc(-c2ccnc(N3CCNCC3)c2)c1)c1cncnc1
IC50 (CHO): > 20 µM

IC50 (LAD2 [1]): 0.188 µM
SMILES: CNc1cc(Nc2cnccn2)nc(-c2ccnc(N3CCNCC3)c2)c1
IC50 (CHO): > 20 µM

inhibition [3]: > 50%
inhibition [4]: < 50%
inhibition [5]: > 50%
inhibition [6]: < 50%
IC50 (LAD2 [1]): 0.118 µM
inhibition [7]: < 50%
inhibition [8]: < 50%
inhibition [9]: < 50%
inhibition [10]: < 50%
inhibition [11]: < 50%
inhibition [12]: < 50%
inhibition [13]: < 50%
inhibition [14]: < 50%
inhibition [15]: < 50%
inhibition [16]: < 50%
inhibition [17]: > 50%
inhibition [18]: < 50%
inhibition [19]: > 50%
inhibition [20]: < 50%
inhibition [21]: > 50%
inhibition [22]: > 50%
inhibition [23]: < 50%
inhibition [24]: < 50%
inhibition [25]: > 50%
inhibition [26]: < 50%
inhibition [27]: < 50%
inhibition [28]: > 50%
inhibition [29]: < 50%
inhibition [30]: > 50%
inhibition [31]: < 50%
inhibition [32]: < 50%
inhibition [33]: < 50%
inhibition [34]: < 50%
inhibition [35]: < 50%
inhibition [36]: < 50%
inhibition [37]: < 50%
inhibition [38]: < 50%
inhibition [39]: < 50%
inhibition [40]: > 50%
inhibition [41]: > 50%
inhibition [42]: < 50%
SMILES: Nc1cc(Nc2cnccn2)nc(-c2ccnc(N3CCNCC3)c2)c1
IC50 (CHO): > 20 µM

Continued, compound first:

SMILES: FC(F)(F)c1ccnc(Nc2cccc(-c3ccnc(N4CCNCC4)c3)n2)c1
IC50 (CHO): 1 µM

SMILES: O=C(Nc1cc(Nc2cnccn2)nc(-c2ccnc(N3CCNCC3)c2)c1)c1cccnc1
IC50 (LAD2 [1]): 0.122 µM
IC50 (CHO): > 20 µM

SMILES: c1cc(-c2cccc(Nc3cnccn3)n2)cc(N2CCNCC2)c1
IC50 (CHO): > 15 µM

SMILES: Cc1ccnc(Nc2cccc(-c3ccnc(N4CCNCC4)c3)n2)c1
IC50 (CHO): 1 µM

SMILES: c1cc(Nc2cnccn2)nc(-c2ccnc(N3CCNCC3)c2)c1
IC50 (CHO): > 15 µM

SMILES: O=C(Nc1cc(Nc2cnccn2)nc(-c2ccnc(N3CCNCC3)c2)c1)C1CCNCC1
IC50 (CHO): > 20 µM
inhibition at 1 µM (LAD2 [2]): 14%

SMILES: FC(F)(F)c1ccnc(Nc2cccc(-c3cccc(N4CCNCC4)c3)n2)c1
IC50 (CHO): 1 µM
